Measurements reported in the EternaBench riboswitch data.

System: MS2 coat protein
Assay: apparent Kd, MS2 coat protein; higher = weaker binding; RNA-MaP array; FMN 200 µM where present
Procedure, shortened: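 The apparent Kd comes from binding curves fitted cluster by cluster, filtered, and summarised as a median. Those curves followed SNAP-549-labelled MS2 coat protein from 0.7 or 1.5 nM, doubling to 3 µM, on Illumina sequencing-chip clusters where stalled E. coli RNA polymerase had transcribed the designs, without and then with constant ligand. The buffer was 100 mM Tris-HCl pH 7.5, 80 mM KCl, 4 mM MgCl2, BSA, DTT, yeast tRNA and Tween-20, and green signal was normalised to red-channel RNA signal and control-cluster median Fmax.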

[1] = designed as: OFF switch for flavin mononucleotide, no ligand
[2] = ligand present: flavin mononucleotide, designed as: OFF switch for flavin mononucleotide
[3] = designed as: ON switch for flavin mononucleotide, no ligand
[4] = ligand present: flavin mononucleotide, designed as: ON switch for flavin mononucleotide

Sequence | apparent Kd [1] [nM] | apparent Kd [2] [nM] | apparent Kd [3] [nM] | apparent Kd [4] [nM]
ACGUUUUUUGAGGAUAUGCGAUAGUUUUAUAUCGUAGAAGGCGAUACAUGAGGAUCACCCAUGUUUAUGGGCAU | 167 | 197 | – | –
UAUAGGCUAGGAUAUACAACACUUGGUUCAGAUGUUUGAAGACAUGAGGAUCACCCAUGUAGAAGGAGCAUUCA | 33.5 | 76.3 | – | –
CAGCUACCCGAUAUGGGUUCAUGUGCAGAAGGCCAGGUACAUGAGGAUCACCCAUGUAAAGAUAUGGAGGAUAUGUUAGUGAAU | – | – | 149 | 8.99
CAGCUCUGAGGAUAUCCAUCCUCCUACAUGAGGAUCACCCAUGUUUCCCUCUGGGUUUUCGGAGAAGGCAGUUAUU | 238 | 459 | – | –
ACAUGUUUUACAGGAUAUGUUUUACAAUAAACAUUCAGUUAUUACGAUUAAACAGAAGGGUAUACAUGAGGAUCACCCAUGUAA | 17.1 | 15 | – | –
AUAUAACCUAGCAAAAUUUAAUAACAUGAGGAUCACCCAUGUAGAAGGCUGUCCUAAAAUAGGACAGAGGAUAUACGUGCUAGG | 5.43 | 6.73 | – | –
CAUACAGUAGUUAGGAUAUUGCAACGUAUACGGAUCGAGAAGGGACAUGAGGAUCACCCAUGUAGAUUGUAAAG | 37.6 | 30.7 | – | –
AGUACCAUGUAGAAGGGAUAUCUGAUUCAGAUAUCAGGAUAUACAUGAGGAUCACCCAUGUAAAUGUACUCCAGGAAACUGGAA | 18 | 48 | – | –
GUCAGCUCGUGAGGAUAUACAUGUGCUGGAAACAGCACUAAUUAAUUCACAUGAGGAUCACCCAUGUAGAAGGCACGAGCUGAU | 16.2 | 17.8 | – | –
CGCUACUACCAGAAGGACAUGAGGAUCACCCAUGUAGGAUAUGGGUUACAAGUACCAGUGUAAAGAAACUACGCUACGUAUGCG | – | – | 36.6 | 7.84
GGUACCAUCACAGGAUAUGCAAUCCUUUGGGUUGCAGAAGGGUGUAACAUGAGGAUCACCCAUGUGGUGCCAGGGCGUGAGCCC | – | – | 423 | 44.5
UAUUCAUACGAAGGAUAUGGUUACAUGAGGAUCACCCAUGUAUGUAUAUUGAUCUAGUUAUUUAACCAGAAGGUCGAAUAUAAA | 35.4 | 72.6 | – | –
AUAAGUGCAGGAUAUACGAAAUGCUAGCGAAAGCUAGCAUAACAUGAGGAUCACCCAUGUAGAAGGGCACAAUA | 28.4 | 21.5 | – | –
UAGACCGAUGUUAGGAUAUCUGGUCGAGAAAGAAAAGAGAAGGAACAUGAGGAUCACCCAUGUACCCGGGUAAC | 15 | 19.2 | – | –
UCCAUCCCUGUGAGGAUAUCGUCCGUUUUUUGUUCCGAGAAGGCACAUGAGGAUCACCCAUGUUUUUUGUUUUU | 29.4 | 58.8 | – | –
GCAAAGCCUGACAUGAGGAUCACCCAUGUUAGAUUGUUAUGUCAGGAUAUUGUCUAGCAACUAGACAAGAAGGGAUGCUUUGCU | – | – | 369 | 27.6
GCCAUCGCAUGAGGAUAUGGCACCGUUUCGGUGCCAGAAGGCAUGUCGAAUGACAUGAGGAUCACCCAUGUAGUUAAGAUGGCA | – | – | 480 | 25.2
UUGGACGUCGUAGGAGAUGUAGGAUAUUCCUACAUGAGGAUCACCCAUGUUGACAUGGAAGAAGGACAGAAGGACGAUGUCCAU | – | – | 294 | 8.27
UGACGAGUAGGAUAUUGGACUUGCGACAUGAGGAUCACCCAUGUGACGUCAACGUGGCACCAAGAAGGGCUACGUC | 68.1 | 46.9 | – | –
ACUGAUCAUGAGGAUAUGCGCCAGAACGCCGGCGUAGAAGGCGUGACAUGAGGAUCACCCAUGUCAGUUCGCGA | 59.2 | 60.3 | – | –
GCGCCGCAGCGGUACACGAGACAUGAGGAUCACCCAUGUGACAGAAGGGACUUGUUAAAGGUAGGUCAGGAUAUGUCUUAAAAG | – | – | 184 | 56.5
UUUGGUUGUGUAGGAUAUGUGUGGCGGGCUGGCACAGAAGGACAUGAGGAUCACCCAUGUGGUUUGGGUUGGGUGGUUGGCCCG | 943 | 771 | – | –
GUAGCAUACCGAGGAUAUCUAACGACAAAGUCGACAUGAGGAUCACCCAUGUGGCGAAAGCCUUGGGAGAAGGCGGAAUGCUAC | – | – | 16.2 | 12.6
AAACACGGACAUGAGGAUCACCCAUGUGGCGAAAGCCUUGGGAGAAGGCCGAUAGCAAAGCUAUCGGAGGAUAUCCAUACCGUG | – | – | 19.8 | 7.72
AUAUUUAUAUAUUUGGCAAGAAUCAGAAGGCGUUACAUGAGGAUCACCCAUGUUUUGUAUAGUAACGAGGAUAUGAUAUGGAAA | 18.8 | 14.2 | – | –
UAUGACAUGAGGAUCACCCAUGUCAGCGAGAAAUGAGAGUCACAGGAUAUGUUUUCGGCCGGCAGACAGAAGGGUGACCCUCAG | – | – | 7.21 | 6.89
CGUGCGUAUGUGAGGAUAUGCUGGUCCUUGGCUCGGCAGAAGGCACAUGAGGAUCACCCAUGUGGUGUCGUACU | 69 | 179 | – | –
GGACCGUGAAGAGUUGGCGGUCGGCAGGAUAUGACAUGAGGAUCACCCAUGUGAACUCCAUUGGGUCAGAAGGGCCACGACACA | 37.5 | 108 | – | –

Sequence | apparent Kd [1] [nM] | apparent Kd [2] [nM] | apparent Kd [3] [nM] | apparent Kd [4] [nM]
UUCAGCUCGUGAGGAUAUACAUGUGCUGGAAACAGCACUAUUAAGUUCACAUGAGGAUCACCCAUGUAGAAGGCACGAGCUGAG | 14.9 | 19.3 | – | –
UUUUAACAUGAGGAUCACCCAUGUGAGGAUAUCGAAAUUUAUAUUAAUAUUAAUAAUACGAGAAGGCACAUUUU | 80.7 | 79.8 | – | –
UGUGCAGAAGGAUAUGCGUAAGCUCGGUGACGAGCAGGUCUACAUGAGGAUCACCCAUGUAGAAGGUCUGUACU | 16.8 | 17.9 | – | –
GUCAGCUCGUGAGGAUAUACAACACUGCUUCGGCAGUGGAUUAAGAUCACAUGAGGAUCACCCAUGUAGAAGGCACGAGCUGAU | 16.2 | 423 | – | –
GCUGUGGCAUGAGGAUAUGGACAGCUUUGCUGUCCAGAAGGCAUGUCAAUAGACAUGAGGAUCACCCAUGUAGUUAACACAGCA | – | – | 498 | 39.4
CGAUGUUAUGCAGGAUAUCUCUCUUGAAUGCGGAGAGAAGGGCAUAGGGAGACAUACGCCUUAUUACAUGAGGAUCACCCAUGU | 9.02 | 7.92 | – | –
CUUUUGUGAGGAUAUUAGUAGUAAAUAAAUAAAAUUAUUACUGAGAAGGUACAUGAGGAUCACCCAUGUUCCUC | 18.3 | 25.5 | – | –
AAUAUGUUGCAGAAGGCCAUGUUGUGGUAGUACCUCAUGACAUGAGGAUCACCCAUGUCUGUGUUGGAGGAUAUGCAAUAUAUU | 7.24 | 12.3 | – | –
AAUAAACUCACAGGAUAUAGCAGAGGUCGCGUGAACUUACAGGCAACGAUGCUAGAAGGGUGACCACAUGAGGAUCACCCAUGU | – | – | 520 | 145
AGUACUACAGGAUAUACGAGGGAGGUCCACGUGACCCUUAUACAUGAGGAUCACCCAUGUAGAAGGGUAGUACA | 80.3 | 16.4 | – | –
GGACGUCACUCAAACAAUUAAACAUGAGGAUCACCCAUGUCACAGGAUAUGGAUCCUAAUUGGAUCCAGAAGGGUGAGACGUCC | – | – | 251 | 222
UGCCUGAGUCGAGGAUAUUAUGGAUCAAUUAAUACAUGAGGAUCACCCAUGUAAUUAAUUUAACAUGAGAAGGCGACUCAGGCU | – | – | 11.3 | 8.51
UCAGGCUUCGAGAAGGACAUGAGGAUCACCCAUGUGCGUGUGAAGCAGCCGUGAGGCUGCAUCAUGUAGGAUAUCGGAGUCUGG | 74 | 583 | – | –
UUUUAGUAAGGAUAUGCGUAGAUCUCGGAAACGAGAUCUACGCAGAAGGUACAUGAGGAUCACCCAUGUAGAUU | 17.4 | 22.3 | – | –
AGUCAGAGCAGAGGAUAUAUACAUGAGGAUCACCCAUGUGACUGCCUAUGCUAGAAAUAGUAUGUAUAGAAGGCUGCUCUGACA | 752 | 483 | – | –
AGCUAGUCAGGAUAUACGAACAUGUCGCCCGACGUGAAGGGACAUGAGGAUCACCCAUGUAGAAGGGACUAGCA | 135 | 348 | – | –
UCGAUGUAAGAGAAGGAGGACUUCAUGAGGAUCACCCAUGUGUUAGUACUUAGGAUAUUUGACAACAUGAGGAUCACCCAUGUC | – | – | 64.3 | 61.6
CCACCCUGAGGAUAUCCACCCUCAUACAUGAGGAUCACCCAUGUUCAUCCCUGAGUACCCGGAGAAGGCAGAUUCC | 60.3 | 50.6 | – | –
GUGCGGUAGGAGAAGGACGGAGGCUUCAUUACAUACAUGAGGAUCACCCAUGUAGGAUAUCCUACCUCACGCGGCCUCCUCCUG | 6.44 | 6.79 | – | –
GCGAAGAUAGCAGGAUAUAUGUUUCCUACAUGAGGAUCACCCAUGUAGGUGAUCAGCCGAGAAAAGUAGAAGGGCUAUCUUUGC | – | – | 16.5 | 13.7
GCAUGCUAUGUCAGGAUAUACCUCUGGAUACAUAGGUAGAAGGGACAUGAGGAUCACCCAUGUCCUAAACAUGC | 12.2 | 13.4 | – | –
CUUGUGUUAGGAUAUGCGCCCUGAAGUAGAAGGGCCAGAGAGCAGAAGGAACAUGAGGAUCACCCAUGUGUGAC | 59.7 | 56.5 | – | –
UUUUUACAUGAGGAUCACCCAUGUGAGGAUAUGGUUUCGCUGGCCGUAGCCAGUGGAACCAGAAGGCGCGUGAU | 95 | 136 | – | –
AGCCUACAUGAGGAUCACCCAUGUCAGGAUAUCUCGCAACGUGUCAAGUUCACGUCGCAGAGAAGGGACUCGGG | 55.7 | 54 | – | –
GAGGGACAUGAGGAUCACCCAUGUGGUAAAUUUAAAGGAUAUUAGUGUGGGAAAGUAGGGUAAGAAGGUUGAUUGG | – | – | 94.8 | 80.1
CCUCCACAUGAGGAUCACCCAUGUCAGGAUAUCGUGUGCGCGUUUUCGGUCUUUCGCGCGAGAAGGGACGACUG | 27.3 | 28.4 | – | –
AAAUAAACUACCAAAAUAUCCUCACAUGAGGAUCACCCAUGUCAGGAUAUUUGUCCUAAAAGGACAGAGAAGGGACGUGGUAGA | 5.63 | 10.7 | – | –
